Experimental data: ChEMBL document CHEMBL4251588, “2-Alkoxycarbonyl-3-arylamino-5-substituted thiophenes as a novel class of antimicrotubule agents: Design, synthesis, cell growth and tubulin polymerization inhibition” (Eur J Med Chem, 2018)
Active and inactive are the calls of the source. The calls are words filed in the database; no cut-off is given here.

Tests used:
FM3A = assay: Antiproliferative activity against mouse FM3A cells after 2 days by Coulter counter method; format: functional, cell-based; conditions: 48 h
Procedure, shortened: (§1)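 Cells suspended at 300,000–500,000 cells/mL; 100 μL suspension added to 100 μL of compound dilutions. Incubated at 37 °C for 2 days (L1210, FM3A), 3 days (CEM) or 4 days (HeLa), then counted by Coulter counter. Values are mean ± SD of two to three independent experiments.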

L1210 = assay: Antiproliferative activity against mouse L1210 cells after 2 days by Coulter counter method; format: functional, cell-based; conditions: L1210, 48 h
Procedure, shortened: as §1, with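 “counter. IC50 is the concentration giving 50% inhibition of proliferation.” for “counter.”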

HeLa [1] = assay: Antiproliferative activity against human HeLa cells after 4 days by Coulter counter method; format: functional, cell-based; conditions: 96 h
Procedure, shortened: as §1, with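 “counter. IC50 is the concentration giving 50% inhibition of proliferation.” for “counter.”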

CCRF-CEM = assay: Antiproliferative activity against human CEM cells after 3 days by Coulter counter method; format: functional, cell-based; conditions: 72 h
Procedure, shortened: as §1, with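 “counter. IC50 is the concentration giving 50% inhibition of proliferation.” for “counter.”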

[2] = Inhibition of bovine brain tubulin polymerization in presence of GTP by spectrophotometric analysis; parameters: species or system Bos taurus
Procedure, shortened: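 0.4 mM GTP added, mixtures rewarmed to 30 °C in cuvettes and turbidity followed at 350 nm.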

Bos taurus = species: Bos taurus; assay: Inhibition of [3H]colchicine binding to bovine brain tubulin at 5 uM relative to control
Procedure, shortened: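 Reaction mixtures held 1 μM tubulin, 5 μM [3H]colchicine and 5 μM test compound. Inhibition of radiolabelled colchicine binding was measured by a previously described method.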

HeLa [3] = assay: Cell cycle arrest in human HeLa cells assessed as increase in cyclin B1 expression after 24 hrs by Western blot analysis; format: functional, cell-based
Procedure, shortened: (§2)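 HeLa cells treated for 24 or 48 h at several concentrations, washed in ice-cold PBS, lysed on ice 30 min and spun at 15000 x g, 4 °C. 10 μg protein separated by SDS-PAGE, blotted, blocked in 3% BSA, probed overnight at 4 °C with primary antibodies, peroxidase secondary and ECL detection. Stripped membranes reprobed for β-actin as loading control.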

HeLa [4] = assay: Induction of mitochondrial depolarization in human HeLa cells at 100 to 250 nM by JC-1 staining-based flow cytometric analysis; format: functional, cell-based; conditions: TDE = time-dependent effect
Procedure, shortened: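 Mitochondrial potential followed in HeLa cells after 6, 12, 24 or 48 h of exposure. Cells stained with the lipophilic cation JC-1 and the fraction with low Δψmt scored by flow cytometry; mean ± SEM of three independent experiments.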

HeLa [5] = assay: Induction of apoptosis in human HeLa cells assessed as decrease in Bcl-2 levels at 100 to 250 nM after 24 hrs by Western blot analysis; format: functional, cell-based
Procedure, shortened: (§3)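 HeLa cells exposed to compound for varied times, washed twice in ice-cold PBS, lysed on ice 30 min and spun 15000 x g at 4 °C. 10 μg protein per lane by SDS-PAGE, blotted, blocked in 3% BSA, primary antibodies (Bcl-2, Mcl-1) overnight at 4 °C, peroxidase secondary 60 min, ECL detection; membranes stripped and reprobed for β-actin as loading control.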

HeLa [6] = assay: Cell cycle arrest in human HeLa cells assessed as decrease in cyclin B1 expression after 48 hrs by Western blot analysis; format: functional, cell-based; procedure, shortened: as §2
HeLa [7] = assay: Induction of apoptosis in human HeLa cells at 125 to 500 nM after 24 to 48 hrs by annexin V-FITC/propidium iodide staining-based flow cytometric analysis; format: functional, cell-based
Procedure, shortened: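 Treated HeLa cells were harvested at 24 or 48 h and double-labeled with annexin-V-FITC, which marks exposed phosphatidylserine, and PI. Apoptotic fractions were measured by flow cytometry; mean ± SEM of three independent experiments.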

HeLa [8] = assay: Cell cycle arrest in human HeLa cells assessed as increase in cells at S phase at 500 nM after 24 hrs by propidium iodide staining-based flow cytometric analysis
PBL [9] = assay: Growth inhibition of resting human PBL after 72 hrs by MTT assay; format: cell-based
Procedure, shortened: (§4)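 Donor PBL isolated by density gradient, washed, held overnight at 1.0 × 10^6 cells/mL in RPMI-1640 with 10% FBS. Non-adherent cells reseeded at 5 × 10^5 cells/mL, with 2.5 μg/mL PHA (proliferating) or without it (resting), then given compound dilutions. MTT viability read after 72 h. GI50 is the concentration giving 50% growth reduction; mean ± SEM of two experiments.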

HeLa [10] = assay: Induction of apoptosis in human HeLa cells assessed as decrease in Mcl-1 levels at 100 to 250 nM after 24 hrs by Western blot analysis; format: functional, cell-based; procedure, shortened: as §3
HeLa [11] = assay: Induction of ROS production in human HeLa cells at 250 nM after 12 to 24 hrs by H2DCFDA staining-based flow cytometric analysis; format: functional, cell-based
Procedure, shortened: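 HeLa cells treated for 6, 12, 24 or 48 h, then loaded with H2-DCFDA and ROS read by flow cytometry; mean ± SEM of three independent experiments.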

PBL [12] = assay: Growth inhibition of human PHA-stimulated PBL after 72 hrs by MTT assay; format: cell-based; procedure, shortened: as §4
HeLa [13] = assay: Cell cycle arrest in human HeLa cells assessed as reduction in cdc25c expression at 100 nM after 24 hrs by Western blot analysis
HeLa [14] = assay: Cell cycle arrest in human HeLa cells assessed as accumulation of cells at G2/M phase at 500 nM after 24 hrs by propidium iodide staining-based flow cytometric analysis
HeLa [15] = assay: Cell cycle arrest in human HeLa cells assessed as reduction of cells at G1 phase up to 500 uM after 24 hrs by propidium iodide staining-based flow cytometric analysis; format: functional; conditions: in the assay text read “500 nM” for “500 uM”
Procedure, shortened: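 5 × 10^5 HeLa cells exposed to graded compound levels for 24 h; harvested, fixed in ice-cold 70% ethanol, lysed in buffer containing RNase A and 0.1% Triton X-100, PI-stained, DNA content read by flow cytometry. Phase percentages are means ± SEM of two independent experiments.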

HeLa [16] = assay: Cell cycle arrest in human HeLa cells assessed as decrease in Cdk1 Y15 phosphorylated protein level at 250 nM after 24 to 48 hrs by Western blot analysis; format: functional, cell-based; procedure, shortened: as §2

| SMILES | IC50 (FM3A) | IC50 (L1210) | IC50 (HeLa [1]) | IC50 (CCRF-CEM) | IC50 [2] | inhibition (Bos taurus) | also measured |
| --- | --- | --- | --- | --- | --- | --- | --- |
| CCOC(=O)c1sc(-c2ccc(Cl)cc2)cc1Nc1cc(OC)c(OC)c(OC)c1 | 5100 nM | 6000 nM | 9800 nM | 4600 nM | – | – | – |
| COC(=O)c1sc(-c2ccc(F)cc2)cc1Nc1cc(OC)c(OC)c(OC)c1 | 720 nM | 560 nM | 880 nM | 530 nM | 2200 nM | 41% | – |
| COC(=O)c1sc(-c2cccc(OC)c2)cc1Nc1cc(OC)c(OC)c(OC)c1 | 990 nM | 1100 nM | 800 nM | 690 nM | – | – | – |
| COC(=O)c1sc(-c2ccc(C(F)(F)F)cc2)cc1Nc1cc(OC)c(OC)c(OC)c1 | 1100 nM | 1200 nM | 1300 nM | 810 nM | – | – | – |
| CCOC(=O)c1sc(-c2ccccc2)cc1Nc1cc(OC)c(OC)c(OC)c1 | 980 nM | 1100 nM | 1400 nM | 930 nM | – | – | – |
| CCOC(=O)c1sc(-c2ccc(F)cc2)cc1Nc1cc(OC)c(OC)c(OC)c1 | 1000 nM | 1100 nM | 2100 nM | 990 nM | – | – | – |
| COC(=O)c1sc(-c2cccs2)cc1Nc1cc(OC)c(OC)c(OC)c1 | 160 nM | 130 nM | 160 nM | 160 nM | 1200 nM | 62% | Activity (HeLa [3]): Dose-dependent effect; Activity (HeLa [4]): Tde; Activity (HeLa [5]): Active; Activity (HeLa [6]): Active; Activity (HeLa [7]): Active; Activity (HeLa [8]): Active; GI50 (PBL [9]): 85700 nM; Activity (HeLa [10]): Active; Activity (HeLa [11]): Active; GI50 (PBL [12]): 29300 nM; Activity (HeLa [13]): Active; Activity (HeLa [14]): Active; Activity (HeLa [15]): Active; Activity (HeLa [16]): Active |
| COC(=O)c1sc(-c2ccc(C)cc2)cc1Nc1cc(OC)c(OC)c(OC)c1 | 180 nM | 150 nM | 260 nM | 180 nM | 1200 nM | 70% | Activity (HeLa [7]): Active; Activity (HeLa [8]): Active; GI50 (PBL [9]): 31700 nM; GI50 (PBL [12]): 20000 nM; Activity (HeLa [14]): Active; Activity (HeLa [15]): Active |
| COC(=O)c1sc(-c2cc(OC)c(OC)c(OC)c2)cc1Nc1cc(OC)c(OC)c(OC)c1 | > 250000 nM | > 250000 nM | 162000 nM | > 250000 nM | – | – | – |
| COC(=O)c1sc(-c2ccccc2)cc1Nc1cc(OC)c(OC)c(OC)c1 | 210 nM | 240 nM | 670 nM | 200 nM | 1300 nM | 57% | Activity (HeLa [7]): Active; Activity (HeLa [8]): Active; GI50 (PBL [9]): 45700 nM; GI50 (PBL [12]): 19000 nM; Activity (HeLa [14]): Active; Activity (HeLa [15]): Active |
| CCOC(=O)c1sc(-c2ccc(C)cc2)cc1Nc1cc(OC)c(OC)c(OC)c1 | 820 nM | 820 nM | 780 nM | 760 nM | – | – | – |
| COC(=O)c1sc(-c2ccc(Cl)c(Cl)c2)cc1Nc1cc(OC)c(OC)c(OC)c1 | 4600 nM | 5700 nM | 5000 nM | 3300 nM | – | – | – |
| COc1ccc(/C=C\c2cc(OC)c(OC)c(OC)c2)cc1O [COMBRETASTATIN A4] | – | 3 nM | 2 nM | 2 nM | – | – | – |
| CCOC(=O)c1sc(-c2ccc(OC)cc2)cc1Nc1cc(OC)c(OC)c(OC)c1 | 1200 nM | 1200 nM | 2300 nM | 1100 nM | – | – | – |
| COC(=O)c1sc(-c2ccc(Cl)cc2)cc1Nc1cc(OC)c(OC)c(OC)c1 | 880 nM | 1100 nM | 870 nM | 870 nM | – | – | – |
| COC(=O)c1sc(-c2ccc(OC)c(OC)c2)cc1Nc1cc(OC)c(OC)c(OC)c1 | 430 nM | 480 nM | 890 nM | 470 nM | 2700 nM | 30% | – |
| COC(=O)c1sc(-c2ccc([N+](=O)[O-])cc2)cc1Nc1cc(OC)c(OC)c(OC)c1 | 930 nM | 990 nM | 1000 nM | 760 nM | – | – | – |
| CCOc1ccc(-c2cc(Nc3cc(OC)c(OC)c(OC)c3)c(C(=O)OC)s2)cc1 | 5700 nM | 6300 nM | 4400 nM | 5400 nM | – | – | – |
| COC(=O)c1sc(-c2ccc(OC)cc2)cc1Nc1cc(OC)c(OC)c(OC)c1 | 250 nM | 270 nM | 840 nM | 230 nM | 2000 nM | 46% | – |
